Laboratory results reported in ChEMBL document CHEMBL1135932, “5'-Deoxy congeners of 9-(3-amido-3-deoxy-beta-D-xylofuranosyl)-N(6)-cyclopentyladenine: new adenosine A(1) receptor antagonists and inverse agonists” (J Med Chem, 2002).

Each compound was assayed against T1, Adenosine receptor A1 (Rattus norvegicus) (UniProt P25099) (assay: Percent displacement of radioligand at 10e-6 M from rat Adenosine A1 receptor).
T1 sequence (whole entry): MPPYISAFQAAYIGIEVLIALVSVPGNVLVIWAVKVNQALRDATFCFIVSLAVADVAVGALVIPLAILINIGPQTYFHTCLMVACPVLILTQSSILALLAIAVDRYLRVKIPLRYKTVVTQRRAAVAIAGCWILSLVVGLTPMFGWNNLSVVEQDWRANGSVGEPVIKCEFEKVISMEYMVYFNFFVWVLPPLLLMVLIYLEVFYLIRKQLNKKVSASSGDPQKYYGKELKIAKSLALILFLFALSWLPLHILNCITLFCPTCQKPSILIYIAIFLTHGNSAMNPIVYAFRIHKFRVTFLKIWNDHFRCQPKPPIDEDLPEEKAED
Summary of the method: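 Radioligand displacement by ligand at 10⁻⁶ M, using rat cortical membranes labelled with [³H]DPCPX.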
`Cc1ccc(C(=O)N[C@@H]2[C@@H](O)[C@H](n3cnc4c(NC5CCCC5)ncnc43)O[C@@H]2C)cc1F` showed a Dispacement of 47%.
`C[C@H]1O[C@@H](n2cnc3c(NC4CCCC4)ncnc32)[C@H](O)[C@H]1NC(=O)c1ccc(F)c(Cl)c1` was tested, and the Displacement was 44%.

The compounds below were run against T2, Adenosine receptor A1 (Homo sapiens) (UniProt P30542) (assay: Forskolin-induced cAMP production at human Adenosine A1 receptor).
T2 sequence (whole entry): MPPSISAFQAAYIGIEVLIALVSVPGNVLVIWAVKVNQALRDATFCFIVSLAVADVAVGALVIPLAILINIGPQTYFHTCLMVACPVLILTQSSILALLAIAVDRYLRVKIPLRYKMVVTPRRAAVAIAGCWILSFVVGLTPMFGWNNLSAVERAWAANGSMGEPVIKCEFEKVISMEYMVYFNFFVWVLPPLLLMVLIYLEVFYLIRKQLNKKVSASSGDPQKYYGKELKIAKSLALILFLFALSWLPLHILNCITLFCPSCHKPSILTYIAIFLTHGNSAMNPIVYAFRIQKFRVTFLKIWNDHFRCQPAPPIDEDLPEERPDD
Format: functional
Summary of the method: (§1)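 Human A1-expressing CHO cells seeded at 2 × 10⁵ cells/well. Next day, 30 min at 37 °C in Hepes-buffered medium pH 7.4 with adenosine deaminase (5 U/mL), cilostamide (50 μM) and rolipram (50 μM). […] Expressed as % of forskolin.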
`Cc1ccc(C(=O)N[C@@H]2[C@@H](O)[C@H](n3cnc4c(NC5CCCC5)ncnc43)O[C@@H]2CO)cc1F` gave a Production of 135%.
`C[C@H]1O[C@@H](n2cnc3c(NC4CCCC4)ncnc32)[C@H](O)[C@H]1NC(=O)CCCc1cccs1` gave a Production of 148%.
With `CCCn1c(=O)c2[nH]c(C3CCCC3)nc2n(CCC)c1=O` the Production was 157%.
Work on `O=C(N[C@@H]1[C@@H](O)[C@H](n2cnc3c(NC4CCCC4)ncnc32)O[C@@H]1CO)c1ccc2c(c1)OCO2` yielded a Production of 126%.
In the case of `O=C(N[C@@H]1[C@@H](O)[C@H](n2cnc3c(NC4CCCC4)ncnc32)O[C@@H]1CO)c1ccc(F)c(Cl)c1`, the Production is reported as 125%.
Work on `C[C@H]1O[C@@H](n2cnc3c(NC4CCCC4)ncnc32)[C@H](O)[C@H]1NC(=O)C1CCCC[C@H]1C(=O)c1cccs1` (some centres not stated) yielded a Production of 182%.
`O=C(CCCc1cccs1)N[C@@H]1[C@@H](O)[C@H](n2cnc3c(NC4CCCC4)ncnc32)O[C@@H]1CO` was tested, and the Production was 152%.

The compounds below were run against T2, Adenosine receptor A1 (Homo sapiens) (assay: Forskolin-induced cAMP production at human Adenosine A1 receptor receptor).
Format: functional
Summary of the method: as §1
`Cn1cnc2c(NC3CCCC3)ncnc21` gave a Production of 139%.

What follows are compounds tested against T3, Adenosine receptor A1 (Rattus norvegicus, UniProt P25099) (assay: Binding affinity at rat Adenosine A1 receptor in the absence of GTP).
T3 sequence (P25099 whole entry): T1 sequence (whole entry)
Summary of the method: (§2)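 GTP shift taken from these two Ki values. Done only for compounds giving >50% radioligand displacement at 10⁻⁶ M. At least three independent experiments in duplicate.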
With `C[C@H]1O[C@@H](n2cnc3c(NC4CCCC4)ncnc32)[C@H](O)[C@H]1NC(=O)C1(c2ccccc2)CCCC1` the Ki was 138 nM.
With `Cc1ccc(C(=O)N[C@@H]2[C@@H](O)[C@H](n3cnc4c(NC5CCCC5)ncnc43)O[C@@H]2CO)cc1F` the Ki was 112 nM.
Compound `OC[C@H]1O[C@@H](n2cnc3c(NC4CCCC4)ncnc32)C[C@H]1O` has a Ki of 110 nM.
For `C[C@H]1O[C@@H](n2cnc3c(NC4CCCC4)ncnc32)[C@H](O)[C@H]1NC(=O)CCCc1cccs1`, the Ki was 55 nM.
Compound `C[C@H]1O[C@@H](n2cnc3c(NC4CCCC4)ncnc32)[C@H](O)[C@H]1NC(=O)CCCOc1ccccc1` has a Ki of 473 nM.
`CC(C)c1ccc(C(=O)N[C@@H]2[C@@H](O)[C@H](n3cnc4c(NC5CCCC5)ncnc43)O[C@@H]2CO)cc1` was tested, and the Ki was 171 nM.
Compound `Cc1ccc(C(=O)N[C@@H]2[C@@H](O)[C@H](n3cnc4c(NC5CCCC5)ncnc43)O[C@@H]2CO)cc1C` has a Ki of 24 nM.
In the case of `Cn1cnc2c(NC3CCCC3)ncnc21`, the Ki is reported as 279 nM.
Compound `CCc1ccc(C(=O)N[C@@H]2[C@@H](O)[C@H](n3cnc4c(NC5CCCC5)ncnc43)O[C@@H]2C)cc1` has a Ki of 240 nM.
With `C[C@H]1O[C@@H](n2cnc3c(NC4CCCC4)ncnc32)[C@H](O)[C@H]1O` the Ki was 70 nM.
With `O=C(N[C@@H]1[C@@H](O)[C@H](n2cnc3c(NC4CCCC4)ncnc32)O[C@@H]1CO)c1ccc2c(c1)OCO2` the Ki was 102 nM.
Compound `Cc1ccc(C(=O)N[C@@H]2[C@@H](O)[C@H](n3cnc4c(NC5CCCC5)ncnc43)O[C@@H]2C)cc1C` has a Ki of 236 nM.
`O=C(N[C@@H]1[C@@H](O)[C@H](n2cnc3c(NC4CCCC4)ncnc32)O[C@@H]1CO)c1ccc(F)c(Cl)c1` was tested, and the Ki was 78 nM.
`CC(C)c1ccc(C(=O)N[C@@H]2[C@@H](O)[C@H](n3cnc4c(NC5CCCC5)ncnc43)O[C@@H]2C)cc1` gave a Ki of 270 nM.
`C[C@H]1O[C@@H](n2cnc3c(NC4CCCC4)ncnc32)[C@H](O)[C@H]1NC(=O)C1CCCC[C@H]1C(=O)c1cccs1` (some centres not stated) gave a Ki of 98 nM.
`O=C(CCCc1cccs1)N[C@@H]1[C@@H](O)[C@H](n2cnc3c(NC4CCCC4)ncnc32)O[C@@H]1CO` was tested, and the Ki was 67 nM.
`C[C@H]1O[C@@H](n2cnc3c(NC4CCCC4)ncnc32)[C@H](O)[C@H]1NC(=O)C1(c2ccccc2)CCCCC1` was tested, and the Ki was 286 nM.

The compounds below were run against T3, Adenosine receptor A1 (assay: Binding affinity at rat Adenosine A1 receptor in the presence of GTP).
Summary of the method: as §2
`C[C@H]1O[C@@H](n2cnc3c(NC4CCCC4)ncnc32)[C@H](O)[C@H]1NC(=O)C1(c2ccccc2)CCCC1` showed a Ki of 114 nM.
`OC[C@H]1O[C@@H](n2cnc3c(NC4CCCC4)ncnc32)C[C@H]1O` gave a Ki of 470 nM.
`C[C@H]1O[C@@H](n2cnc3c(NC4CCCC4)ncnc32)[C@H](O)[C@H]1NC(=O)CCCc1cccs1` showed a Ki of 38 nM.
In the case of `Cc1ccc(C(=O)N[C@@H]2[C@@H](O)[C@H](n3cnc4c(NC5CCCC5)ncnc43)O[C@@H]2CO)cc1C`, the Ki is reported as 17 nM.
In the case of `Cn1cnc2c(NC3CCCC3)ncnc21`, the Ki is reported as 259 nM.
Work on `C[C@H]1O[C@@H](n2cnc3c(NC4CCCC4)ncnc32)[C@H](O)[C@H]1O` yielded a Ki of 450 nM.
For `O=C(N[C@@H]1[C@@H](O)[C@H](n2cnc3c(NC4CCCC4)ncnc32)O[C@@H]1CO)c1ccc(F)c(Cl)c1`, the Ki was 54 nM.
`C[C@H]1O[C@@H](n2cnc3c(NC4CCCC4)ncnc32)[C@H](O)[C@H]1NC(=O)C1CCCC[C@H]1C(=O)c1cccs1` (some centres not stated) showed a Ki of 70 nM.
`O=C(CCCc1cccs1)N[C@@H]1[C@@H](O)[C@H](n2cnc3c(NC4CCCC4)ncnc32)O[C@@H]1CO` showed a Ki of 46 nM.
Work on `C[C@H]1O[C@@H](n2cnc3c(NC4CCCC4)ncnc32)[C@H](O)[C@H]1NC(=O)C1(c2ccccc2)CCCCC1` yielded a Ki of 210 nM.

Each compound was assayed against T4, Adenosine receptor A1 (Homo sapiens, UniProt P30542) (assay: Binding affinity at human Adenosine A1 receptor expressed in CHO cells).
T4 sequence (P30542 whole entry): T2 sequence (whole entry)
Format: cell-based
Summary of the method: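 Membranes from CHO cells stably expressing human A1 receptor (~3 pmol/mg protein), 6 μg, incubated 1 h at 25 °C in 50 mM Tris HCl pH 7.4 with ~1.6 nM [³H]DPCPX and increasing test concentrations. Stopped by dilution in ice-cold buffer, then filtration. At least three independent experiments in duplicate.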
`Cc1ccc(C(=O)N[C@@H]2[C@@H](O)[C@H](n3cnc4c(NC5CCCC5)ncnc43)O[C@@H]2CO)cc1F` gave a Ki of 773 nM.
Compound `C[C@H]1O[C@@H](n2cnc3c(NC4CCCC4)ncnc32)[C@H](O)[C@H]1NC(=O)CCCc1cccs1` has a Ki of 419 nM.
`Cc1ccc(C(=O)N[C@@H]2[C@@H](O)[C@H](n3cnc4c(NC5CCCC5)ncnc43)O[C@@H]2CO)cc1C` gave a Ki of 137 nM.
Compound `Cn1cnc2c(NC3CCCC3)ncnc21` has a Ki of 1190 nM.
Work on `O=C(N[C@@H]1[C@@H](O)[C@H](n2cnc3c(NC4CCCC4)ncnc32)O[C@@H]1CO)c1ccc2c(c1)OCO2` yielded a Ki of 443 nM.
`O=C(N[C@@H]1[C@@H](O)[C@H](n2cnc3c(NC4CCCC4)ncnc32)O[C@@H]1CO)c1ccc(F)c(Cl)c1` was tested, and the Ki was 579 nM.
Work on `C[C@H]1O[C@@H](n2cnc3c(NC4CCCC4)ncnc32)[C@H](O)[C@H]1NC(=O)C1CCCC[C@H]1C(=O)c1cccs1` (some centres not stated) yielded a Ki of 971 nM.
With `O=C(CCCc1cccs1)N[C@@H]1[C@@H](O)[C@H](n2cnc3c(NC4CCCC4)ncnc32)O[C@@H]1CO` the Ki was 630 nM.

What follows are compounds tested against T2, Adenosine receptor A1 (Homo sapiens) (assay: Forskolin-induced cAMP production at human A1 adenosine receptor).
Format: functional
Summary of the method: as §1
In the case of `Cc1ccc(C(=O)N[C@@H]2[C@@H](O)[C@H](n3cnc4c(NC5CCCC5)ncnc43)O[C@@H]2CO)cc1C`, the Production is reported as 126%.

The compounds below were run against Adenosine receptor A2a (Rattus norvegicus, UniProt P30543) (assay: Binding affinity at rat Adenosine A2A receptor).
Chain of Adenosine receptor A2a (P30543 whole entry): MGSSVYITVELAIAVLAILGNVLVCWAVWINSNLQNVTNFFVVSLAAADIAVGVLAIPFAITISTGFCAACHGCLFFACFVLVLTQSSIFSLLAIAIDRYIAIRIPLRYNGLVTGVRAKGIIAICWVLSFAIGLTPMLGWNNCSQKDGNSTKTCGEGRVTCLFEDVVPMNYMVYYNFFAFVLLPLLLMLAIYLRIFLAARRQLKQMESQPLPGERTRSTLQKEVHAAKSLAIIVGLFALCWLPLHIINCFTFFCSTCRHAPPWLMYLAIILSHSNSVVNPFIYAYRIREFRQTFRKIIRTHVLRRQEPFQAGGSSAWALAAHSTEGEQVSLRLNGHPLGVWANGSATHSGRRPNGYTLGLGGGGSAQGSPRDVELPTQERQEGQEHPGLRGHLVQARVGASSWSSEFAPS
Summary of the method: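 Rat striatal membranes with [³H]ZM241385 as radioligand. At least three independent experiments in duplicate.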
In the case of `CC(C)c1ccc(C(=O)N[C@@H]2[C@@H](O)[C@H](n3cnc4c(NC5CCCC5)ncnc43)O[C@@H]2CO)cc1`, the Ki is reported as 437 nM.
